Calls of active or inactive are those of the source. No cut-off for these calls is given here.

The subject of assay [1] is Saccharomyces cerevisiae. As to the kind of experiment: Antimicrobial activity against Saccharomyces cerevisiae YCG198 harboring Saccharomyces cerevisiae Y8205 MATalpha PDR1delta::NAT PDR3 delta::URA3 assessed as growth inhibition at 100 uM after 18 hrs. The assay is classed as functional. To be noted: YCG198, 18 h, read-out: GI. Summed up: (§1)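 Stationary-phase yeast grown in synthetic complete medium, diluted to 5 × 10^5 cells/mL, then exposed 18 h at 30 °C to seven-point half-log dilutions from DMSO stocks (final 100 to 0.01 μM; one extended series topped at 300 μM). DMSO (1% or 3%) served as control. Growth was read as OD590, and residual growth = OD/OD_DMSO × 100. Mean ± standard error of two independent experiments in triplicate; IC50 from curve fit.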

Assay [2] relates to Saccharomyces cerevisiae. As to the kind of experiment: Antimicrobial activity against Saccharomyces cerevisiae YCG198 harboring Saccharomyces cerevisiae Y8205 MATalpha PDR1delta::NAT PDR3 delta::URA3 assessed as growth inhibition after 18 hrs. Particulars: YCG198, 18 h. It counts as functional, organism-based. Summed up: as §1
The test system of assay [3] is HL-60. Briefly: Cytotoxicity against human HL60 cells assessed as growth inhibition after 2 days by MTT assay. The assay is classed as functional, cell-based. To be noted: HL-60, 48 h. In general terms: Formazan colour is commonly taken as a measure of viable cells.
Assay [4] relates to Saccharomyces cerevisiae. Briefly: Antimicrobial activity against Saccharomyces cerevisiae YCG198 harboring Saccharomyces cerevisiae Y8205 MATalpha PDR1delta::NAT PDR3 delta::URA3 assessed as growth inhibition at 0.01 to 100 uM after 18 hrs. The assay is classed as functional, organism-based. Summed up:
as §1

For assay [5], the system named is Saccharomyces cerevisiae. Briefly: Antimicrobial activity against wild type Saccharomyces cerevisiae YCG117 harboring Saccharomyces cerevisiae Y8205 MATalpha ura3delta0::NAT assessed as growth inhibition at 0.01 to 100 uM after 18 hrs. It counts as functional, organism-based. In a few lines:
as §1

The term IC50 denotes the midpoint of a concentration-inhibition curve. `COc1c(O)c(C)c(C/C=C(\C)CCCCCCc2ccccc2)oc1=O` [LEHUALIDE F]: the inhibition of growth at 100 µM in assay [1] is 60%. The IC50 in assay [2] stood at 44 µM; in assay [3] it was 6.2 µM.
As to `COc1c(C)c(CCCCCCCCCCSC(C)=O)oc(=O)c1OC` [LEHUALIDE H], the “growth inhibition (GI)” value in assay [4] and in assay [5] was “inactive” each time. Moreover, the IC50 in assay [3] came to 14.6 µM.
As for `COc1c(C)c(CCCCCCCCCCSC)oc(=O)c1OC` [LEHUALIDE I], the “growth inhibition (GI)” value in assay [5] was “inactive”. Further, the inhibition of growth at 100 µM in assay [1] was found to be 67%. Moreover, the IC50 in assay [3] turned out to be 10.8 µM.
Turning to `COc1c(O)c(C)c(C/C=C(\C)CCCCCCCCc2ccccc2)oc1=O` [LEHUALIDE G], the “growth inhibition (GI)” value in assay [5] was “inactive”. Also, in assay [1], the inhibition of growth at 100 µM was determined as 68%. The half-inhibitory concentration (IC50) in assay [3] was 5.4 µM.

For the origin of these results see ChEMBL document CHEMBL1773041, “Lehualides E-K, cytotoxic metabolites from the Tongan marine sponge Plakortis sp” (J Nat Prod, 2011).
